Screens from PubChem.
Hits are enriched below; roughly 1.4% of the tested compounds scored in any of these assays.
CHT PAM: CHT positive allosteric modulators, primary screen, cell-based, membrane potential dye, choline EC20 | High affinity choline transporter 1 (Homo sapiens), Q9GZV3 | CHT-expressing cells; hits give high values; LV-AA mutant CHT in HEK293 cells | B-score at 10 µM | actives 0.49% (n = 310,000) | AID 488977, 2010;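 active means initial fluorescence not abnormally high and integrated response B-score, plate-corrected, over 3 SD above library mean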
Target sequence (Q9GZV3 whole entry, looked up): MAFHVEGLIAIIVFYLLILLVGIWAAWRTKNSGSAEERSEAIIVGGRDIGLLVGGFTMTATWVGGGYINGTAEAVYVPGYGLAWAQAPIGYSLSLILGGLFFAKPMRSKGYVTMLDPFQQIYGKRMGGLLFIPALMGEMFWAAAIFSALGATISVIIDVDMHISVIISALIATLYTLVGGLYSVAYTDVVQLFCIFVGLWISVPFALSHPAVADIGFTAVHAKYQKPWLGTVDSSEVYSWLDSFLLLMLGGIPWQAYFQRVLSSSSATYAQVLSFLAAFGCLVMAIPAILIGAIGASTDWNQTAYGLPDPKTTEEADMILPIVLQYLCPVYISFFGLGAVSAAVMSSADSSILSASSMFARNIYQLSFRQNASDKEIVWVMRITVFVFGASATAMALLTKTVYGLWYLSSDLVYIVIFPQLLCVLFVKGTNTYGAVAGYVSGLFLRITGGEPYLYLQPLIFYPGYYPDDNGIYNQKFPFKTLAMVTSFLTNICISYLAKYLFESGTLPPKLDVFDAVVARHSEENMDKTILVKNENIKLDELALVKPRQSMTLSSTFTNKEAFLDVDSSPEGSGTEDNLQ
TNAP inh hi DEA: human TNAP enzyme inhibitors, primary screen, biochemical, luminescent, high phosphate acceptor level, uHTS. actives 0.03% (n = 200,000). purified TNAP, CDP-star luminescence, 1 M DEA. inhibition, % at 20 µM. Alkaline phosphatase, tissue-nonspecific isozyme (Homo sapiens), P05186;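 active means over 50% inhibition of tissue-nonspecific alkaline phosphatase at 20 µM in the single-dose screen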;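 further: plate controls were DMSO wells for no effect and EDTA-quenched wells as full inhibition for full effect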
TNAP act hiacc: TNAP activators at high phosphate acceptor level, primary screen, biochemical, luminescence, uHTS; purified TNAP, CDP-star luminescence, 1 M DEA, 30 min; hits give high values; 0 = EDTA background, 1 = DMSO-only activity; 200,000 tested, under 10 active; activation factor at 20 µM; AID 1136, 2008;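 active means activation factor at least 2 at 20 µM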
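system = human TNAP | amount = enzyme diluted 1/800 final | reagent = 100 µM CDP-star substrate | signal = luminescent substrate turnover signal | dosing = one dose, 20 µM | benchmarks = EDTA negative control, DMSO positive control | measure = activation factor | timing = 30 min reaction, room temperature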
ABCB6 inh 2: ABCB6 transporter inhibitors, primary screen, K562-ABCB6 cells, flow cytometry, MLPCN library. fluorescence ratio to DMSO, % at 10 µM. K562-ABCB6 porphyrin accumulation, 1 h; hits give low values. actives 0.19% (n = 360,000). ATP-binding cassette sub-family B member 6 (Homo sapiens), Q9NP58. AID 602162, 2011;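 active means fluorescence ratio to DMSO below 75%, the collection mean minus 3 SD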;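 further: signal is porphyrin accumulated inside mitochondria; 100% equals median channel fluorescence of DMSO control wells; lower ratio means ABCB6 inhibition with less porphyrin fluorescence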
TNAP inh noacc: human TNAP enzyme inhibitors, primary screen, biochemical, luminescent, no phosphate acceptor, uHTS; actives 0.26% (n = 200,000); AID 1012, 2008; purified TNAP, CDP-star luminescence, 30 min; inhibition, % at 20 µM; Alkaline phosphatase, tissue-nonspecific isozyme (Homo sapiens), P05186;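 active means tissue-nonspecific alkaline phosphatase inhibition above about 50% at 20 µM in the single-dose screen, limit read from the data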;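 further: 0% = DMSO negative control and 100% = EDTA positive control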
CHT block: inhibitors of human choline transporter CHT; High affinity choline transporter 1 (Homo sapiens), Q9GZV3; CHT-expressing cells, membrane potential dye, choline response; hits give low values; B-score at 10 µM; actives 0.86% (n = 310,000); AID 488975, 2010;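 active means B-score over 3 SD under the library average, and starting fluorescence ratio not unusually high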;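 further: choline stimulus applied at its EC90 after an EC20 pre-addition; B-score computed on integrated fluorescence ratio after choline addition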
CHT act confirm: CHT activators, confirmation, cell-based, membrane potential dye, duplicate. shares compounds with CHT PAM. CHT-expressing cells, membrane potential dye fluorescence (FDSS); % of choline EC20–EC90 response window; HEK293 expressing CHT LV-AA mutant; choline added at its EC20. activation, % at 10 µM. actives 91% (n = 2,500). AID 504833, 2011;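 active means primary screen active, with duplicate mean activation above negative control mean plus 3 SD, cut at about 11% in these data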
HEK293 MP dye: membrane potential response in parental HEK293 cells, counter-screen for CHT activator project, cell-based, membrane potential dye | shares compounds with CHT PAM | actives 62% (n = 2,500) | AID 623908, 2012 | membrane potential dye fluorescence (FDSS); measured after EC20 choline addition | ratio readout change at 10 µM, hits read low;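 active means duplicate-averaged ratio beyond 3 SD from buffer wells, up or down, though filed actives are nearly all decreases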
* = called active by the depositor.

Results for c1ccc(C[n+]2ccc3ccccc3c2)cc1 ?
CHT PAM: 6.3*; ABCB6 inh 2: 97; CHT block: inactive; CHT act confirm: 43*; HEK293 MP dye: -48*

What do the screens show for `COc1ccc(/C=C/c2ccc3ccccc3[n+]2C)cc1OC`?
CHT PAM: inactive; ABCB6 inh 2: 287; CHT block: inactive

What do the screens show for `Cc1cc(N2CCOCC2)n2cc(-c3ccc(F)cc3)nc2n1`?
CHT PAM: inactive; TNAP inh hi DEA: -2; TNAP act hiacc: 1; ABCB6 inh 2: 100; TNAP inh noacc: -6; CHT block: inactive; CHT act confirm: 31*; HEK293 MP dye: -21*

What do the screens show for `CCOc1ccc(-c2nnc(-c3ccncc3)o2)cc1OCC`?
CHT PAM: inactive; TNAP inh hi DEA: -6; TNAP act hiacc: 1.1; ABCB6 inh 2: 96; TNAP inh noacc: -6; CHT block: inactive; CHT act confirm: 61*; HEK293 MP dye: -49*

How did NS(=O)(=O)c1ccc(N2N=C(c3ccccc3)CC2c2ccccc2Cl)cc1 (configuration not stated) do in these assays?
ABCB6 inh 2: 97

How did CC1CCN(c2ccc3nnc(CCC(=O)N4CCN(c5ccc(F)cc5)CC4)n3n2)CC1 do in these assays?
CHT PAM: inactive; ABCB6 inh 2: 96; CHT block: inactive

What do the screens show for `Cc1ccccc1NC(=O)c1ccc(CN2CCc3ccccc3C2)cc1`?
CHT PAM: inactive; TNAP inh hi DEA: -4; TNAP act hiacc: 1; ABCB6 inh 2: 96; TNAP inh noacc: -7; CHT block: inactive

What do the screens show for `COc1ccccc1S(=O)(=O)Nc1cc(C)nn1-c1ccc(C)cc1`?
CHT PAM: inactive; ABCB6 inh 2: 91; CHT block: inactive

How did COc1ccc(CN2C[C@@H](CO)O[C@@H](n3cnc4c(N5CCOCC5)ncnc43)C2)cc1 do in these assays?
ABCB6 inh 2: 98

What do the screens show for `Cn1nc(C(=O)NC2CCCCC2)c2c1-c1ccccc1SC2`?
CHT PAM: inactive; ABCB6 inh 2: 97; CHT block: inactive

How did CN(C)S(=O)(=O)c1ccc(NC(=O)Cc2ccc(S(=O)(=O)N3CCOCC3)s2)cc1 do in these assays?
CHT PAM: inactive; TNAP inh hi DEA: -2; TNAP act hiacc: 1; ABCB6 inh 2: 99; TNAP inh noacc: -5; CHT block: inactive

Results for CCCCN(Cc1ccco1)C(=O)C1CCCN(c2ncnc3c2nc2n3CCCCC2)C1 (configuration not stated) ?
CHT PAM: inactive; ABCB6 inh 2: 105; CHT block: inactive; CHT act confirm: 18*; HEK293 MP dye: inactive

What do the screens show for `c1ccc(CN2CCN(c3nc(NCc4ccco4)c4ccccc4n3)CC2)cc1`?
CHT PAM: 6.4*; TNAP inh hi DEA: -1; TNAP act hiacc: 1; ABCB6 inh 2: 103; TNAP inh noacc: 3; CHT block: inactive; CHT act confirm: 26*; HEK293 MP dye: -53*

Results for CCC(C)NC(=S)Nc1ccc2nc(N3CCOCC3)cc(C)c2c1 (configuration not stated) ?
CHT PAM: inactive; ABCB6 inh 2: 97; CHT block: inactive

Results for Cc1ccc(C(=O)c2c3ccc([N+](=O)[O-])cc3[n+]([O-])n2CCCN)cc1 ?
CHT PAM: 6.5*; ABCB6 inh 2: 95; CHT block: inactive; CHT act confirm: 34*; HEK293 MP dye: -40*

What do the screens show for `NC(N)=NC(=O)c1nc(Cl)c(N2CCCCCC2)nc1N`?
CHT PAM: inactive; ABCB6 inh 2: 100; CHT block: inactive; CHT act confirm: 42*; HEK293 MP dye: -22*

What do the screens show for `COc1ccc(/C=N/NC(=O)c2ccncc2)cc1CSc1nc2ccccc2s1`?
CHT PAM: inactive; TNAP inh hi DEA: -4; TNAP act hiacc: 1; ABCB6 inh 2: 97; TNAP inh noacc: -35; CHT block: inactive

What do the screens show for `CCN(CC)CCCCNc1ncc2cc(-c3cc(OC)cc(OC)c3)c(NC(=O)NC(C)(C)C)nc2n1`?
CHT PAM: 6.7*; ABCB6 inh 2: 103; CHT block: inactive; CHT act confirm: 47*; HEK293 MP dye: -23*

Results for COc1ccc(CCNC(=O)COC(=O)c2cc(=O)[nH]c3ccccc23)cc1 ?
ABCB6 inh 2: 99

What do the screens show for `COc1cc(C2CC(=O)Oc3c(C(CCN4CCCC(C)C4)c4ccc(N(C)C)cc4)c(OC)cc(OC)c32)cc(OC)c1OC` (configuration not stated)?
CHT PAM: inactive; ABCB6 inh 2: 93; CHT block: inactive

Results for c1ccc(-c2cccc(-c3ccccn3)n2)nc1 ?
CHT PAM: inactive; TNAP inh hi DEA: -3; TNAP act hiacc: 1; ABCB6 inh 2: 96; TNAP inh noacc: 9; CHT block: inactive; CHT act confirm: 14*; HEK293 MP dye: -47*

What do the screens show for `COC(=O)C12CC3CC(C1)CC(n1cnc(Cl)n1)(C3)C2`?
CHT PAM: inactive; TNAP inh hi DEA: -2; TNAP act hiacc: 1; ABCB6 inh 2: 99; TNAP inh noacc: -10; CHT block: inactive

Results for CCN1CCN(CCNC(=O)c2ccc(/C=C3/Sc4ccccc4N(Cc4cccc(Cl)c4)C3=O)cc2)CC1 ?
CHT PAM: inactive; TNAP inh hi DEA: -3; TNAP act hiacc: 1; ABCB6 inh 2: 96; TNAP inh noacc: -8; CHT block: inactive; CHT act confirm: 17*; HEK293 MP dye: -28*
